IMP-1 inhibitor – IMP-1 metallo-beta-lactamase inhibitors, primary screen, biochemical, epi-absorbance readout, Pseudomonas aeruginosa enzyme; inhibition, % at 5.6 µM; AID 1556, 2009; purified IMP-1, nitrocefin hydrolysis, epi-absorbance fluorescence; metallo-beta-lactamase IMP-1 (Pseudomonas aeruginosa); hit rate 0.45% among 290,000;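 active means inhibition above the mean plus 3 SD of all compounds in the same screening run, cut at about 4.5% in these data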;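 further: 0% = IMP-1 with DMSO and 100% = DMSO wells lacking enzyme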
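System: Purified IMP-1 | Read-out basis: Percent enzyme inhibition | Controls: IMP-1 with DMSO as 0%, enzyme-free DMSO as 100% | Replicates: One well per compound | Doses: 5.6 µM nominal single concentration | Detection: Epi-absorbance fluorescence, 480 nm excitation, 530 nm emission | Incubation: 25 °C, 15 min preincubation, 25 min reaction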
CTSL1 counter-1 – Fasciola hepatica cathepsin L1 inhibitors, primary screen, counter-screen for PFM18AAP inhibitor project, biochemical, QFRET, fluorogenic peptide substrate. recombinant F. hepatica cathepsin L1, Z-Leu-Arg-MCA fluorescence. hit rate 0.49% among 300,000. inhibition, % at 5.96 µM;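 active means inhibition above the mean of all tested compounds plus 3 SD, set per screening campaign, cut at about 17% in these data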;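 further: 0% = plate median of test compound wells and 100% = 1 µM Z-Phe-Ala-diazomethylketone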
PfM18AAP inh-1 – PfM18AAP inhibitors, malaria aminopeptidase, primary screen, biochemical, QFRET, recombinant enzyme; M18 aspartyl aminopeptidase (Plasmodium falciparum 3D7); H-Glu-NHMec fluorogenic cleavage; inhibition, % at 7.35 µM; hit rate 1.2% among 290,000; AID 1822, 2009;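 active means inhibition above the campaign mean inhibition over all tested compounds plus 3 SD, cut at about 28% in these data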;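 further: 0% = plate median of test compound wells and 100% = 2 mM ZnCl2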
VIM-2 inhibitor – VIM-2 metallo-beta-lactamase inhibitors, primary screen, biochemical, epi-absorbance readout, Pseudomonas aeruginosa enzyme | hit rate 0.89% among 290,000 | AID 1527, 2009 | inhibition, % at 5.6 µM | purified VIM-2, nitrocefin hydrolysis, epi-absorbance fluorescence;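 active means inhibition above the mean of all tested compounds plus 3 SD, cutoff set per screening run, cut at about 7.5% in these data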;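 further: red hydrolysis product quenches plate fluorescence so inhibitors raise well fluorescence; 0% = enzyme with DMSO and 100% = DMSO without enzyme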
PfM18AAP inh-2 – PfM18AAP inhibitors, malaria aminopeptidase, confirmation, biochemical, QFRET, recombinant enzyme, triplicate. hit rate 28% among 2,400. inhibition, % at 7.35 µM. H-Glu-NHMec fluorogenic cleavage. shares compounds with PfM18AAP inh-1;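 active means mean inhibition over replicate wells above the hit cutoff set for the earlier primary screen, cut at about 29% in these data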;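 further: 0% = median of test compound wells and 100% = 2 mM ZnCl2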
CTSL1 counter-2 – cathepsin L1 inhibitors, retest, confirmation, counter-screen for PFM18AAP inhibitor project, biochemical, QFRET, triplicate; 2,400 tested, under 10 active; purified cathepsin L1, Z-Leu-Arg-MCA fluorescence; AID 2178, 2009; shares compounds with PfM18AAP inh-1; inhibition, % at 5.96 µM;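 active means average inhibition across replicates above the hit cutoff set in the earlier primary screen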;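 further: 0% = median of test compound wells and 100% = Z-Phe-Ala-diazomethylketone 1 µM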
Target sequence (P07711 whole entry, looked up): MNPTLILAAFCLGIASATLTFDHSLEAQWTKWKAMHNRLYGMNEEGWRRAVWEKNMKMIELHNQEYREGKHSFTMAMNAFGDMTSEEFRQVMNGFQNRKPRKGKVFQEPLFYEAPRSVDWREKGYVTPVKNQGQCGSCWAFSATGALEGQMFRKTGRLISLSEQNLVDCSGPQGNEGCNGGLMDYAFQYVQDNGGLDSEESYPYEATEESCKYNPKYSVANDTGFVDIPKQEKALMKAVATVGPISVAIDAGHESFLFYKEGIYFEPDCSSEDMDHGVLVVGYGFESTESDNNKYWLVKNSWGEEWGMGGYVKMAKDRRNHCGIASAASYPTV
The depositor's hits bear a star; . = no result shown. This is a sample that favours compounds with a hit; in the whole collection about 2.7% have one here.

SMILES	IMP-1 inhibitor	CTSL1 counter-1	PfM18AAP inh-1	VIM-2 inhibitor	PfM18AAP inh-2	CTSL1 counter-2
CCOC(=O)C1=C(CS(=O)(=O)c2ccc(F)cc2)NC(=O)NC1c1ccc(O)c(O)c1 (configuration not stated)	-5	-3	79*	-3	62*	-9
NC(=O)NNc1ncc(C(F)(F)F)cc1Cl	-3	-1	45*	-1	36*	-5
Fc1ccc(C[n+]2csc3ccccc32)cc1	-2	0	36*	-4	-5	-1
O=C(NNc1cccc(Cl)n1)c1c(Cl)cccc1Cl	-2	0	56*	-2	27	4
CC1Sc2ccc(S(=O)(=O)N3CCC(C(=O)NCc4ccccc4)CC3)cc2NC1=O (configuration not stated)	0	1	-1	0	.	.
Cc1ccc(C)n1NC(=O)c1cccc(Cl)c1	-3	-2	14	-1	.	.
CCOC(=O)NC(=O)COC(=O)c1ccc(Sc2ncn[nH]2)c([N+](=O)[O-])c1	0	-5	89*	-3	91*	-6
O=C(Cc1cccs1)Nc1cc(SCCO)cc([N+](=O)[O-])c1	-2	0	-7	-3	.	.
COc1ccc(C2Nc3cccc4cccc(c34)N2)cc1Br	0	-6	35*	1	-13	-2
O=C(CSc1nnc(Cn2nnc(-c3ccccc3)n2)n1-c1ccccc1)Nc1ccc(F)cc1	-2	0	-5	-3	.	.
O=C(Nc1ccccc1O)/C(=C\c1ccccc1)NC(=O)c1ccccc1	-1	0	0	-4	.	.
O=C(NCc1n[nH]c(=S)n1-c1ccc(Br)cc1)c1cccs1	-4	-2	34*	-3	-12	-8
COc1ccc(CNC(=O)CN(C(=O)CCC(=O)Nc2ccccn2)c2ccc(C)cc2)cc1	-4	1	0	-3	.	.
S=C(N/N=C/c1ccccc1Cl)Nc1cccc(Cl)c1Cl	-3	2	-8	-5	.	.
C/C(=N\Nc1nc(C)cc(C)n1)c1ccc(N2CCOCC2)cc1	-3	2	9	-1	.	.
Cc1oc2c(O)c(O)ccc2c(=O)c1-c1ccccc1	.	6	.	.	.	.
CC(/C=N/n1c(-c2cc(C)[nH]n2)n[nH]c1=S)=C\c1ccco1	1	1	36*	-1	-26	-2
C/C(=N\Nc1ncc(Cl)cc1Cl)c1ccc(N2CCOCC2)cc1	-1	0	52*	0	5	1
O=C(Nc1ccc(S(=O)(=O)N2CCOCC2)cc1)c1ccc(Cl)cc1Cl	-2	-1	1	-2	.	.
CC1(C)N=C(/C=N/O)CN1O	-3	-1	8	-2	.	.
COc1cc(-c2cc(=O)c3c(O)c(OC)c(OC)c(O)c3o2)ccc1O	-2	3	49*	1	32*	3
O=C(N/N=C/c1ccccc1OCc1ccccc1Cl)c1cccnc1	-2	7	0	-4	.	.
COc1ccc(/C(O)=C2/C(=O)C(=O)N(c3ncccn3)C2c2ccc(F)cc2)cc1 (configuration not stated)	-2	1	-3	0	.	.
C=CCSC1=N/C(=C\c2ccc3c(c2)OCO3)C(=O)S1	-1	-1	0	-2	.	.
CCOC(=O)/C=C/C(=O)OCC(=O)Nc1ccc(Cl)cn1	-5	-9	-19	-2	.	.
SMILES	IMP-1 inhibitor	CTSL1 counter-1	PfM18AAP inh-1	VIM-2 inhibitor	PfM18AAP inh-2	CTSL1 counter-2
C/C(=N\Nc1nc(C(=O)O)cs1)c1ccccc1	-2	4	42*	1	-29	-4
O=C(NCc1ccccc1)NC(=O)c1ccncc1	-2	4	-5	0	.	.
COCCNC(=S)NNc1ccccc1[N+](=O)[O-]	-2	4	61*	-3	61*	3
CC1CCc2c(sc(NC(=O)C3c4ccccc4Oc4ccccc43)c2C(N)=O)C1 (configuration not stated)	-1	1	-3	-1	.	.
COc1ccc(C2/C(=C(/O)c3ccc4c(c3)CC(C)O4)C(=O)C(=O)N2CCN2CCOCC2)cc1 (configuration not stated)	-2	-1	9	-2	.	.
Cc1[nH]n(-c2ccccc2)c(=S)c1C=NCCCN=Cc1c(C)[nH]n(-c2ccccc2)c1=S	-1	6	59*	-3	-4	1
COc1ccccc1-n1cc(-c2ccc([N+](=O)[O-])cc2)[nH]c1=S	-3	1	32*	-4	22	-1
Oc1ccc(/C=N/Nc2cccc(Cl)n2)c(O)c1	0	0	58*	-3	57*	7
NS(=O)(=O)c1cccc(NC(=O)C(Cc2ccccc2)NC(=O)c2ccccc2)c1 (configuration not stated)	-3	0	2	-2	.	.
COC(=O)C1(CC2CC(c3ccccc3)=NO2)CCN(C(=O)OC(C)(C)C)CC1 (configuration not stated)	.	4	.	.	.	.
CC(C)n1c(SCC(=O)NC2CCCCC2)nnc1-c1ccco1	-1	-1	-4	1	.	.
NC(=S)NNC(=S)Nc1ccccc1	-4	0	42*	-5	2	-2
FC(F)(F)c1cc(-c2cccs2)nc(-n2cc(Br)cn2)n1	-3	-1	-5	1	.	.
Cc1noc(C)c1CCC(=O)N1CCCC(CCC(=O)NCc2ccccc2F)C1 (configuration not stated)	-2	0	-7	-1	.	.
N#C/C(=C/c1ccc(F)cc1)S(=O)(=O)c1ccccc1	0	-3	-9	1	.	.
O/N=C(/CCc1ccccc1)c1ccc2c(c1)OCCO2	-1	2	-3	-2	.	.
COCC(C)NC(=O)NC1(C(F)(F)F)Oc2ccc(Cl)cc2O1 (configuration not stated)	-4	8	79*	-3	66*	3
Cc1c(C#N)c(O)n(CCO)c(=O)c1N=Nc1ccc(S(N)(=O)=O)cc1	-5	14	35*	-2	-37	13
CCN(CC)S(=O)(=O)c1ccc(C(=O)Nn2cnnc2)cc1	-2	-3	81*	1	75*	7
COc1ccc(C(C(=O)NC(C)(C)C)N(C(=O)Cn2nnc3ccccc32)c2cccc(C(C)=O)c2)cc1O (configuration not stated)	-3	0	5	0	.	.
COc1ccc(C(=O)NCc2nnc(SCC(=O)Nc3nnc(C)s3)o2)cc1	-2	-5	35*	-4	-30	-1
c1ccc2c(c1)Nc1nccnc1S2	-1	-1	36*	-6	4	-7
O=C(O)C1=C[C@@H](c2ccc3c(c2)OCO3)C[C@@H](OCc2ccc(CO)cc2)O1	-3	-1	36*	3	-13	2
O=C(CC1NC(=S)NC1=O)c1ccc(Cl)cc1 (configuration not stated)	-5	5	1	-3	.	.
CCOC(=O)C(C)Sc1nc2c(c(=O)[nH]c(=O)n2C)n1C/C=C(/C)Cl (configuration not stated)	-2	-1	37*	0	3	3

High-throughput results from PubChem.
